{"source": "the EternaBench riboswitch data", "tested_on": "MS2 coat protein", "experiment": "apparent Kd, MS2 coat protein; higher = weaker binding; RNA-MaP array; theophylline 2 mM where present", "outline": "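Green signal from SNAP-549-labelled MS2 coat protein was normalised to red-channel RNA signal and to the median Fmax of control clusters. The protein was titrated from 0.7 or 1.5 nM, doubling to 3 µM, without and then with constant ligand, over designs transcribed by stalled E. coli RNA polymerase on Illumina sequencing-chip clusters, in 100 mM Tris-HCl pH 7.5, 80 mM KCl, 4 mM MgCl2, BSA, DTT, yeast tRNA and Tween-20. The apparent Kd is the median of filtered per-cluster binding-curve fits.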", "key": {"[1]": {"details": "designed as: ON switch for theophylline, no ligand"}, "[2]": {"details": "ligand present: theophylline, designed as: ON switch for theophylline"}, "[3]": {"details": "designed as: OFF switch for theophylline, no ligand"}, "[4]": {"details": "ligand present: theophylline, designed as: OFF switch for theophylline"}}, "data": [{"sequence": "UAUAAAAUAACAGAUACCAGCGUGUUAUAAAACAUGAGGAUCACCCAUGUAGUGAUCAAGCGCCCUUGGCAGCUGGUAUUUUAUG", "values": [{"measurement": "apparent Kd", "setting": "[1]", "result": 79.3, "unit": "nM"}, {"measurement": "apparent Kd", "setting": "[2]", "result": 133, "unit": "nM"}]}, {"sequence": "AUUUAUGGUCGUGAUACCAGACAUACAUGAGGAUCACCCAUGUGAAAUAACAUAAUUUAGGUCCCUUGGCAGCACUUUUUAAUUA", "values": [{"measurement": "apparent Kd", "setting": "[1]", "result": 53.8, "unit": "nM"}, {"measurement": "apparent Kd", "setting": "[2]", "result": 38.3, "unit": "nM"}]}, {"sequence": "ACGAACGAUAGUGAUACCAGACGAACAUGAGGAUCACCCAUGUUAUACACAUGGUUUAUUGUCCCUUGGCAGCACUUUAAGUUCG", "values": [{"measurement": "apparent Kd", "setting": "[3]", "result": 147, "unit": "nM"}, {"measurement": "apparent Kd", "setting": "[4]", "result": 89.6, "unit": "nM"}]}, {"sequence": "ACAUGAGGAUCACCCAUGUGGCGACUUGAUACCAGACCCGCACUAGUCCCUUGGCAGCAACUACGUGUGGGACACCCAUGUGAAG", "values": [{"measurement": "apparent Kd", "setting": "[3]", "result": 20.8, "unit": "nM"}, {"measurement": "apparent Kd", "setting": "[4]", "result": 33.7, "unit": "nM"}]}, {"sequence": "AUCGUACCUAGUGAUACCAGCAAGUGAUCAUAACAUGAGGAUCACCCAUGUAAUCAGUGAUGCCCUUGGCAGCAUAAUCGUUACA", "values": [{"measurement": "apparent Kd", "setting": "[1]", "result": 193, "unit": "nM"}, {"measurement": "apparent Kd", "setting": "[2]", "result": 155, "unit": "nM"}]}, {"sequence": "AUAUUAGACCUGGAUACCAGCGACAUGAGGAUCACCCAUGUAUGUGCAUCAGCCAUGAUAUGCCCUUGGCAGCCACCGAGGUCGU", "values": [{"measurement": "apparent Kd", "setting": "[3]", "result": 13.6, "unit": "nM"}, {"measurement": "apparent Kd", "setting": "[4]", "result": 37.2, "unit": "nM"}]}, {"sequence": "AUAGUCUUGAGUGAUACCAGACUACAUGAGGAUCACCCAUGUUUCUUUUGGUUAUCAUGUGUCCCUUGGCAGCACGCAUGUAUAG", "values": [{"measurement": "apparent Kd", "setting": "[3]", "result": 16.4, "unit": "nM"}, {"measurement": "apparent Kd", "setting": "[4]", "result": 65.8, "unit": "nM"}]}, {"sequence": "ACUCGGUGUUUGUUGCUCCGAGUUUAUGAUACCAGUUAGUUUUAUGGCCCUUGGCAGCAUAGGACAUGAGGAUCACCCAUGUGUU", "values": [{"measurement": "apparent Kd", "setting": "[1]", "result": 31.7, "unit": "nM"}, {"measurement": "apparent Kd", "setting": "[2]", "result": 53.8, "unit": "nM"}]}, {"sequence": "UAAACACAUGAGGAUCACCCAUGUCAUGAUACCAGUCAACAUGAGGACCCUUGGCAGCAUAAAAUGGGUAACAUGAGGAUCACCC", "values": [{"measurement": "apparent Kd", "setting": "[3]", "result": 38.4, "unit": "nM"}, {"measurement": "apparent Kd", "setting": "[4]", "result": 112, "unit": "nM"}]}, {"sequence": "AAAAUAAAUAAAACGGGUAACAUGAAGGAUACCAGCCAGGAAACUGGCCCUUGGCAGCCUCUACAUGAGGAUCACCCAUGUCCCG", "values": [{"measurement": "apparent Kd", "setting": "[1]", "result": 445, "unit": "nM"}, {"measurement": "apparent Kd", "setting": "[2]", "result": 35.7, "unit": "nM"}]}, {"sequence": "UUAGAUAUGACGGAUACCAGCGUGUUGUAGAACAUGAGGAUCACCCAUGUAGUGAUCGUGCGCCCUUGGCAGCUGGUAUGUUUGG", "values": [{"measurement": "apparent Kd", "setting": "[1]", "result": 250, "unit": "nM"}, {"measurement": "apparent Kd", "setting": "[2]", "result": 898, "unit": "nM"}]}, {"sequence": "AAGGUGAUCCGUGAUACCAGCUCAACAUGAGGAUCACCCAUGUAAGCCUGGAAACAGGCGAGCCCUUGGCAGCACGGUAAUAAUA", "values": [{"measurement": "apparent Kd", "setting": "[1]", "result": 11.9, "unit": "nM"}, {"measurement": "apparent Kd", "setting": "[2]", "result": 13.8, "unit": "nM"}]}, {"sequence": "AGCGCUAUGCAUGAUACCAGCUACAUGAGGAUCACCCAUGUGCGUCAGAAAUGACUGUGUAGCCCUUGGCAGCAUAAAGCAUGUA", "values": [{"measurement": "apparent Kd", "setting": "[3]", "result": 19.1, "unit": "nM"}, {"measurement": "apparent Kd", "setting": "[4]", "result": 46.3, "unit": "nM"}]}, {"sequence": "AAGGUGAUCCCAGAUACCAGCUUAACAUGAGGAUCACCCAUGUUUGGGACGAAAGUCCCGGGCCCUUGGCAGCUGGGUUGCCAAG", "values": [{"measurement": "apparent Kd", "setting": "[1]", "result": 196, "unit": "nM"}, {"measurement": "apparent Kd", "setting": "[2]", "result": 131, "unit": "nM"}]}, {"sequence": "UUCUGGUCCCGUGAUACCAGAGACAUGAGGAUCACCCAUGUACAUGAGGAUCACCCAUGUUUCCCUUGGCAGCACUGUAGGGAGC", "values": [{"measurement": "apparent Kd", "setting": "[3]", "result": 196, "unit": "nM"}, {"measurement": "apparent Kd", "setting": "[4]", "result": 1220, "unit": "nM"}]}, {"sequence": "AUAUGAUCAUGUGAUACCAGAAAUGGUAGUCCUCGCUGGAUUACAUGAGGAUCACCCAUGUUCCCUUGGCAGCAUAUGAUCAUAU", "values": [{"measurement": "apparent Kd", "setting": "[3]", "result": 66.6, "unit": "nM"}, {"measurement": "apparent Kd", "setting": "[4]", "result": 751, "unit": "nM"}]}, {"sequence": "AUCGCACCUGGUGAUACCAGCGUUUGCUCGUGACAUGAGGAUCACCCAUGUGGCCAGUGAUGCCCUUGGCAGCAUGGUCGGUGCA", "values": [{"measurement": "apparent Kd", "setting": "[1]", "result": 230, "unit": "nM"}, {"measurement": "apparent Kd", "setting": "[2]", "result": 177, "unit": "nM"}]}, {"sequence": "AGCAUUGUAACAGAUACCAGACUUUUAAUGCCUCUAAUAACAUGAGGAUCACCCAUGUAUGUCCCUUGGCAGCUGUUAUGAUGCA", "values": [{"measurement": "apparent Kd", "setting": "[3]", "result": 115, "unit": "nM"}, {"measurement": "apparent Kd", "setting": "[4]", "result": 220, "unit": "nM"}]}, {"sequence": "AUCGUACCUGAUGAUACCAGCAAUUGCUCGUAACAUGAGGAUCACCCAUGUGACCAGUGAUGCCCUUGGCAGCAUGGUCGGUGCA", "values": [{"measurement": "apparent Kd", "setting": "[1]", "result": 172, "unit": "nM"}, {"measurement": "apparent Kd", "setting": "[2]", "result": 38.5, "unit": "nM"}]}, {"sequence": "UGACAUUGCUCAGAUACCAGACAUGAGGAUCACCCAUGUACCAAGGUAAGAAAAUAACAUGUCCCUUGGCAGCUGAGCAAUGUCU", "values": [{"measurement": "apparent Kd", "setting": "[3]", "result": 16.2, "unit": "nM"}, {"measurement": "apparent Kd", "setting": "[4]", "result": 240, "unit": "nM"}]}, {"sequence": "UUCUACAUGAGGAUCACCCAUGUGGGUGAUACCAGCACUUUUUGGUGCCCUUGGCAGCACAUGAGAAUGCCGUAAAAUCGGCGAU", "values": [{"measurement": "apparent Kd", "setting": "[1]", "result": 334, "unit": "nM"}, {"measurement": "apparent Kd", "setting": "[2]", "result": 500, "unit": "nM"}]}, {"sequence": "ACUUUGUCGGGUGAUACCAGCCUCGGCAAAUCUCGUGCCGAACAUGAGGAUCACCCAUGUGGCCCUUGGCAGCACAUGACAACUC", "values": [{"measurement": "apparent Kd", "setting": "[1]", "result": 442, "unit": "nM"}, {"measurement": "apparent Kd", "setting": "[2]", "result": 70, "unit": "nM"}]}, {"sequence": "AUAUGAUCAUAUGAUACCAGAAAUGGUAUUCCUUUCUUUCUUACAUGAGGAUCACCCAUGUUCCCUUGGCAGCAUAUGAUCAUAU", "values": [{"measurement": "apparent Kd", "setting": "[3]", "result": 174, "unit": "nM"}, {"measurement": "apparent Kd", "setting": "[4]", "result": 193, "unit": "nM"}]}]}
